From PubChem BioAssay
An excerpt weighted towards active compounds, which were near 2% of everything screened.
DAGLB inhibitor: DAGLB lipase inhibitors, primary screen, biochemical, fluorescence, HTS; Diacylglycerol lipase-beta (Homo sapiens), Q8NCG7; inhibition, % at 5.17 µM; HEK293T DAGLB membrane lysate, EnzChek fluorogenic substrate; 340,000 tested, 0.059% active; in the data active means inhibition above about 34%
VLA-4 inh: inhibition in human VLA-4 binding assay, primary screen, VLA-4 allosteric modulator project, MLPCN library, flow cytometry, VLA-4 expressing cells | Integrin alpha-4 (Homo sapiens), P13612 | ligand binding flow cytometry | inhibition, % (about 7 µM as worked out from the volumes in the protocol) | 330,000 tested, 0.2% active | AID 2557, 2010; in the data active means inhibition above about 50%
Target sequence (P13612 whole entry, looked up): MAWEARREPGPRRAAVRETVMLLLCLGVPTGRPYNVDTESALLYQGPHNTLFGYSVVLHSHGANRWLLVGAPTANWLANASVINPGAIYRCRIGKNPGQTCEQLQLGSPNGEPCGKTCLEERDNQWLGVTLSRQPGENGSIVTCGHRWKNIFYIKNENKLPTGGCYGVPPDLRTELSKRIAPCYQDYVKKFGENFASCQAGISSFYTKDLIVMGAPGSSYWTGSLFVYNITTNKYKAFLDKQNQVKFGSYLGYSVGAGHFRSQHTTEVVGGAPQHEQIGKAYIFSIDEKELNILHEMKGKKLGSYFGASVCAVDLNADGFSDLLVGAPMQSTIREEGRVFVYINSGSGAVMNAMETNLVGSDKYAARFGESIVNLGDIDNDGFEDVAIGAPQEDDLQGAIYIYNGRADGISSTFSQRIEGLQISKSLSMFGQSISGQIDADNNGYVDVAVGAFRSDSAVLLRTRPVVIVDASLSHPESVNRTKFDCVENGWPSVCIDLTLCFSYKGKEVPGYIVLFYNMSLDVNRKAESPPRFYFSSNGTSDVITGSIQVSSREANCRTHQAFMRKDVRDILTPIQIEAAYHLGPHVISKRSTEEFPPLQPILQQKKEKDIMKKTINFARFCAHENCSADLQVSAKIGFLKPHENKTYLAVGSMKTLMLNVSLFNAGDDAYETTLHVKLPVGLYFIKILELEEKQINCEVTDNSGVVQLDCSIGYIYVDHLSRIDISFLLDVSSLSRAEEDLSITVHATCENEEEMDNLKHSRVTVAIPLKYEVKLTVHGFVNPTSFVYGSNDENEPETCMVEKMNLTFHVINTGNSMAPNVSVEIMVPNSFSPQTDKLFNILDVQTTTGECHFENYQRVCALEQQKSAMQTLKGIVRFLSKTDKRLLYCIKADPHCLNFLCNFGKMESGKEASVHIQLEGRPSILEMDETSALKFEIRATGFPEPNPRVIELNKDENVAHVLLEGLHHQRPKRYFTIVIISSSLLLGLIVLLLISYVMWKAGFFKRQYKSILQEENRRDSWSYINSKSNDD
Granule exo inh: LAMP-1 surface exposure blockers, TALL-104 cells – cell-based, flow cytometry, MLPCN library, primary screen; TALL-104 LAMP-1 surface exposure; cells stimulated with thapsigargin and PMA; inhibition, % at 10 µM; 360,000 tested, 0.66% active; AID 651702, 2012;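 active means inhibition above about 55%, limit read from the data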
FGF22 binding: binders of human FGF22 protein, primary screen, FGF22 synaptogenesis inhibitor project, biophysical, thermal shift, single point; recombinant FGF22 thermal shift, SYPRO orange fluorescence; percent of sucrose octasulfate shift, DMSO zero; activity (Tm shift, normalised), % at 9.99 µM; AID 651658, 2012; 340,000 tested, 1.5% active;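 active means mean Tm shift, scaled 0 neutral to 100 positive control, at about 1.3% or above, every replicate too, limit read from the data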
MT1-MMP act inh: blockers of MT1-MMP proenzyme processing, primary screen, HT1080 RFP-PRO-GFP cells, GFP/RFP fluorescence; Matrix metalloproteinase-14 (Homo sapiens), P50281; GFP/RFP ratio fluorescence, overnight; percent of plate control window, DMSO zero; GFP/RFP ratio change, % at 20 µM; 360,000 tested, 0.061% active; AID 651647, 2012;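 active means GFP/RFP ratio change of at least 30% with cell ATP level not reduced by more than half and red fluorescence within 50% of control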
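Material: RFP-PRO-GFP reporter HT1080 cells. Dosing: single-point 20 µM compound, 1% DMSO. Controls: DMSO and RFP-L50D-GFP cell wells. Timing: cells overnight before dosing, compound overnight, 37 °C, 5% CO2. Measure: GFP/RFP fluorescence ratio.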
ABCB6 inh 2: ABCB6 transporter inhibitors, primary screen, K562-ABCB6 cells, flow cytometry, MLPCN library | 360,000 tested, 0.19% active | K562-ABCB6 porphyrin accumulation, 1 h; stronger effect = lower value | AID 602162, 2011 | fluorescence ratio to DMSO, % at 10 µM;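 active means fluorescence ratio to DMSO below 75%, the collection mean minus 3 SD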;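 further: signal is porphyrin accumulated inside mitochondria; lower ratio means ABCB6 inhibition with less porphyrin fluorescence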
VLA-4 mod pick: retest of VLA-4 allosteric modulators, confirmation, cell-based, cherry-picked plates, U937, HUTS-21 LIBS antibody; shares compounds with VLA-4 inh; U937 cells, HUTS-21 LIBS mAb binding, flow cytometry; LDV ligand present at threefold Kd; inhibition, % at 6.7 µM; 1,300 tested, 2% active; AID 2813, 2010; in the data active means inhibition above about 40%
Numbers stand for hits; - = inactive; . = no result shown.

SMILES	DAGLB inhibitor	VLA-4 inh	Granule exo inh	FGF22 binding	MT1-MMP act inh	ABCB6 inh 2	VLA-4 mod pick
C[C@H]1CN([C@@H](C)CO)C(=O)c2cccc(NC(=O)NC3CCCCC3)c2O[C@@H]1CN(C)CC1CC1	.	.	.	-	.	.	.
Cc1ccc2c(c1)/C(=C/c1ccccc1F)C(=O)N2	-	-	-	-	-	-	-
CN(C)/C(=C\C(=O)c1ccccc1)C(=O)c1ccccc1	-	.	-	-	-	-	-
Cc1ccc(S(=O)(=O)n2cnc3cc([N+](=O)[O-])ccc32)c(C)c1C	-	-	-	.	-	-	.
CC=Cc1ccc2n(c1=O)C[C@@H]1[C@@H](CO)[C@H](C(=O)OC)N(CCc3ccccc3)[C@H]21 (mixture of isomers)	.	.	.	-	.	.	.
N#C[C@H]1[C@@H](c2ccc(C3=CCCC3)cc2)[C@@H](CO)N1C(=O)Nc1ccccc1F	.	.	.	-	.	.	.
CN1C(=O)/C(=N\OC(=O)c2cccc3ccccc23)c2ccccc21	-	66	80	-	-	-	-
CC(=O)N(C)C[C@@H]1Oc2ncc(C3=CCCC3)cc2C(=O)N([C@H](C)CO)C[C@H]1C	.	.	.	-	.	.	.
CC(=O)N(C)C[C@H]1Oc2cc(-c3cncnc3)ccc2S(=O)(=O)N([C@H](C)CO)C[C@@H]1C	.	.	.	-	.	.	.
O=C(O)C1CSC(c2ccc(O)c([N+](=O)[O-])c2)N1 (stereo not given)	-	.	-	-	-	-	.
CN(C)/C=C/C(=O)c1cnc(-c2ccc(Cl)cc2)s1	.	-	-	-	-	-	.
CO[C@@H]1CN(C)C(=O)c2ccc(NC(=O)Nc3cc(F)ccc3F)cc2OC[C@H](C)N(C(=O)c2cnccn2)C[C@@H]1C	.	.	.	-	.	.	.
Cc1ccc2sc(N(CCCN(C)C)C(=O)c3ccc(S(=O)(=O)N4CCOCC4)cc3)nc2c1C	-	-	-	-	-	-	.
COc1cc(/C=C/C(=O)O)cc(OC)c1O	-	59.9	-	-	-	-	-
O=C(Nc1ccc2c(c1)C(=O)N(c1ccccc1)C2=O)c1cccs1	-	50	-	-	-	-	-
Fc1ccc(NCc2ccccc2F)cc1Cl	-	50	-	-	-	-	-
CCCOc1ncnc2c1[nH]c1ccc(OC)cc12	-	-	-	-	-	-	-
Cc1[nH]n(-c2ccc([N+](=O)[O-])cc2)c(=O)c1C=NCCc1c[nH]c2ccccc12	-	-	-	.	-	-	.
C[C@@H]1CN([C@@H](C)CO)C(=O)c2cccc(N(C)C)c2O[C@@H]1CN(C)C(=O)Nc1ccc(F)cc1	.	.	.	-	.	.	.
COc1ccc(/C=C/C(=O)O)cc1Cl	-	-	-	-	-	-	.
COc1ccc(CN2C[C@@H](C)[C@@H](OC)CN(C)C(=O)c3cc(NC(C)=O)ccc3OC[C@@H]2C)cc1	.	.	.	-	.	.	.
Cc1cccc(C)c1OCC(=O)Nc1ncn[nH]1	-	52	-	.	-	-	-
Cc1ccc(NC(=O)Nc2c(Cl)cccc2Cl)cn1	-	-	-	-	-	-	-
COc1ccccc1S(=O)(=O)N[C@H]1CC[C@H](CCNC(=O)C2CCOCC2)O[C@@H]1CO	.	.	.	-	.	.	.
CCc1ccc2[nH]c(=O)c(CN(Cc3ccccc3)Cc3nnnn3Cc3ccco3)cc2c1	-	-	-	.	-	-	.
SMILES	DAGLB inhibitor	VLA-4 inh	Granule exo inh	FGF22 binding	MT1-MMP act inh	ABCB6 inh 2	VLA-4 mod pick
Cc1ccc(CN2CCN(Cc3cccc(OCCO)c3)CC2CCO)o1 (stereo not given)	-	-	-	44	-	-	-
COc1ccccc1N(C(=O)c1snc(C(N)=O)c1N)C(C(=O)NCc1ccccc1)c1ccc(O)cc1 (stereo not given)	-	.	-	-	-	-	.
Cc1ccc(NC(=O)COC(=O)Cc2c[nH]c3ccccc23)cc1C	-	-	-	-	-	-	.
COc1ccc(S(=O)(=O)N[C@@H]2CC[C@@H](CC(=O)O)O[C@@H]2CO)cc1	.	.	.	-	.	.	.
CO/N=C/C(=N\Nc1ccc(OC)cc1)C(=O)c1ccc(OC)cc1	-	91	-	.	-	-	-
CCN(C(=O)CSc1nc(-c2ccccc2)c(-c2ccccc2)[nH]1)C1CCS(=O)(=O)C1 (stereo not given)	-	94.9	-	.	-	-	-
CN(C(=O)Cn1c(=O)oc2ccccc21)C1CCCCC1	-	-	-	-	-	-	-
Cc1cc(OC(=O)c2cc(F)c(F)cc2Cl)nc(C)n1	-	63	-	.	-	-	-
Cc1nc(NC(=O)COC(=O)C(NC(=O)c2ccco2)C(C)C)c(Cl)cc1Cl (stereo not given)	-	52	-	.	-	-	-
COC(=O)[C@@H](NS(=O)(=O)c1cc(Br)ccc1Br)C(C)C	-	.	-	-	-	-	.
O=C1Cc2cc(S(=O)(=O)N3CCNCC3)ccc2N1	-	-	-	-	-	-	-
CO/N=C/CC(=O)c1ccc([N+](=O)[O-])c(CS(=O)(=O)c2ccc(Cl)cc2)c1	-	-	-	-	-	-	-
O=C(NCCc1ccc(Cl)cc1)c1ccc2nc(N3CCOCC3)sc2c1	-	-	-	-	-	-	-
O=C(NC1CCCC1)c1cccc(NC(=O)c2ccco2)c1	-	50	-	.	-	-	-
CC(C)(C)NC(=O)Cn1c(=O)oc2ccc(Cl)cc21	-	54.7	-	-	-	-	-
COC(=O)C(Cc1cnc[nH]1)NC(=O)C1CCC(=O)N1 (stereo not given)	-	58	-	.	-	-	-
C[C@H]1CN([C@@H](C)CO)C(=O)c2cc(-c3cccc(F)c3)cnc2O[C@H]1CN(C)C	.	.	.	-	.	.	.
CCN(CC)c1ccc(/C=C(\C#N)C(N)=O)cc1	-	.	-	43.0	-	-	-
